Laboratory results: ChEMBL document CHEMBL1828575, “Design, synthesis and antiproliferative activities of biarylolefins based on polyhydroxylated and carbohydrate scaffolds” (Eur J Med Chem, 2011)

Columns and labels:
Assay type in all cases: functional
[1] = test system: HT-29; assay: Cytotoxicity against human HT-29 cells assessed as cellular growth at 10 uM after 48 hrs by SRB assay
Procedure, shortened: (§1)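 NCI60 single-dose screen of cells in RPMI 1640 with 5% FBS and 2 mM L-glutamine, preincubated 24 h at 37 °C, 5% CO₂. Cells were then exposed 48 h to compound added from DMSO stock. TCA-fixed, stained with 0.4% SRB in 1% acetic acid, dye solubilised in 10 mM Tris base and read at 515 nm. Growth is given as percent of untreated control.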

[2] = test system: KM12; assay: Cytotoxicity against human KM12 cells assessed as cellular growth at 10 uM after 48 hrs by SRB assay; procedure, shortened: as §1
[3] = test system: NCI-H522; assay: Cytotoxicity against human NCI-H522 cells assessed as cellular growth at 10 uM after 48 hrs by SRB assay
Procedure, shortened: (§2)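 NCI-60 panel lines grown in RPMI 1640 with 5% FBS and 2 mM L-glutamine. Plated at 5000–40,000 cells/well and preincubated 24 h at 37 °C, 5% CO₂, with time-zero plates fixed in TCA. Compounds, dissolved in DMSO and diluted in medium, were applied for 48 h. Cells were TCA-fixed (10% final for adherent, 16% for suspension) and stained with 0.4% SRB in 1% acetic acid. Dye was solubilised in 10 mM Tris base and read at 515 nm; growth was expressed as a percentage of untreated control.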

[4] = test system: NCI-H322M; assay: Cytotoxicity against human NCI-H322M cells assessed as cellular growth at 10 uM after 48 hrs by SRB assay; procedure, shortened: as §2
[5] = Cytotoxicity against human NCI60 cells assessed as cellular growth at 10 uM after 48 hrs by SRB assay relative to untreated control; procedure, shortened: as §2
[6] = test system: K562; assay: Cytotoxicity against human K562 cells assessed as cellular growth at 10 uM after 48 hrs by SRB assay; procedure, shortened: as §1
[7] = test system: HCT-116; assay: Cytotoxicity against human HCT116 cells assessed as cellular growth at 10 uM after 48 hrs by SRB assay; procedure, shortened: as §1
[8] = test system: NCI-H460; assay: Cytotoxicity against human NCI-H460 cells assessed as cellular growth at 10 uM after 48 hrs by SRB assay; procedure, shortened: as §2
[9] = test system: NCI-H226; assay: Cytotoxicity against human NCI-H226 cells assessed as cellular growth at 10 uM after 48 hrs by SRB assay; procedure, shortened: as §2
[10] = test system: SNB-75; assay: Cytotoxicity against human SNB75 cells assessed as cellular growth at 10 uM after 48 hrs by SRB assay; procedure, shortened: as §2
[11] = test system: SK-MEL-5; assay: Cytotoxicity against human SK-MEL-5 cells assessed as cellular growth at 10 uM after 48 hrs by SRB assay; procedure, shortened: as §2
[12] = test system: UACC-62; assay: Cytotoxicity against human UACC62 cells assessed as cellular growth at 10 uM after 48 hrs by SRB assay; procedure, shortened: as §2
[13] = test system: OVCAR-5; assay: Cytotoxicity against human OVCAR5 cells assessed as cellular growth at 10 uM after 48 hrs by SRB assay; procedure, shortened: as §2
[14] = test system: NCI/ADR-RES; assay: Cytotoxicity against human NCI/ADR-RES cells assessed as cellular growth at 10 uM after 48 hrs by SRB assay; procedure, shortened: as §2
[15] = test system: TK-10; assay: Cytotoxicity against human TK10 cells assessed as cellular growth at 10 uM after 48 hrs by SRB assay; procedure, shortened: as §2
[16] = test system: BT-549; assay: Cytotoxicity against human BT549 cells assessed as cellular growth at 10 uM after 48 hrs by SRB assay; procedure, shortened: as §1
[17] = test system: NCI-H522; assay: Antitumor activity against human NCI-H522 cells after 48 hrs by SRB assay; conditions: NCI-H522, 48 h
Procedure, shortened: (§3)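 NCI60 panel in RPMI 1640 with 5% FBS and 2 mM L-glutamine. Cells were plated at 5000–40,000/well by doubling time, held 24 h, then time-zero plates were TCA-fixed. Five concentrations (10-fold or half-log dilutions of DMSO stocks) were applied for 48 h at 37 °C, 5% CO2. Cells were fixed with cold TCA (10% final adherent, 16% suspension) and stained with 0.4% SRB. Bound dye was dissolved in 10 mM Tris and read at 515 nm. GI50, TGI and LC50 were calculated per line.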

[18] = test system: HCT-116; assay: Antitumor activity against human HCT116 cells after 48 hrs by SRB assay; conditions: HCT-116, 48 h; procedure, shortened: as §3
[19] = test system: KM12; assay: Antitumor activity against human KM12 cells after 48 hrs by SRB assay; conditions: KM12, 48 h; procedure, shortened: as §3
[20] = test system: LOX IMVI; assay: Antitumor activity against human LOXIMVI cells after 48 hrs by SRB assay; procedure, shortened: as §3
[21] = test system: 786-0; assay: Antitumor activity against human 786-0 cells after 48 hrs by SRB assay; conditions: 786-0, 48 h; procedure, shortened: as §3
[22] = test system: OVCAR-8; assay: Antitumor activity against human OVCAR8 cells after 48 hrs by SRB assay; conditions: OVCAR-8, 48 h; procedure, shortened: as §3
[23] = test system: SF-295; assay: Antitumor activity against human SF295 cells after 48 hrs by SRB assay; conditions: SF-295, 48 h; procedure, shortened: as §3
[24] = test system: SR; assay: Antitumor activity against human SR cells after 48 hrs by SRB assay
Procedure, shortened: (§4)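 NCI60 panel cells grown in RPMI 1640 with 5% FBS and 2 mM L-glutamine, plated at 5000–40,000 cells/well and preincubated 24 h at 37 °C, 5% CO₂. Compound was added from DMSO at five concentrations, 10-fold or 1/2 log dilutions, then incubated 48 h.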

[25] = test system: CCRF-CEM; assay: Antitumor activity against human CCRF-CEM cells after 48 hrs by SRB assay; procedure, shortened: as §3
[26] = test system: SF-268; assay: Antitumor activity against human SF268 cells after 48 hrs by SRB assay; conditions: SF-268, 48 h; procedure, shortened: as §3
[27] = test system: SK-MEL-28; assay: Antitumor activity against human SK-MEL-28 cells after 48 hrs by SRB assay; conditions: SK-MEL-28, 48 h; procedure, shortened: as §4
[28] = read-out: LC50 (the source's name)
[29] = read-out: pLC50 (the source's name) (converted)

COc1ccc(/C(=C2\O[C@@H]([C@H]3COC(C)(C)O3)[C@H]3OC(C)(C)O[C@@H]23)c2cc(OC)c(OC)c(OC)c2)cc1O
Activity [1]: 113.24% | Activity [2]: 5.71% | Activity [3]: 51.79% | Activity [4]: 91.51% | Activity [5]: 66% | Activity [6]: 10.18% | Activity [7]: 78.08% | Activity [8]: 103.52% | Activity [9]: 112.98% | Activity [10]: 24.26% | Activity [11]: 61.79% | Activity [12]: 82.85% | Activity [13]: 92.89% | Activity [14]: -10.52% | Activity [15]: 116.76% | Activity [16]: 67.52% | GI50 [17]: 2.95 µM | TGI [17]: 7.54 µM | CC50 [17, 28]: 85.6 µM | GI50 [18]: > 100 µM | LC50 (concentration giving 50% net cell kill) [18]: > 100 µM | TGI [18]: > 100 µM | GI50 [19]: 4.1 µM | LC50 [19]: 72.9 µM | TGI [19]: 17.8 µM | GI50 [20]: 3.39 µM | TGI [20]: 19.8 µM | CC50 [20, 28]: > 100 µM | GI50 [21]: 2.3 µM | LC50 [21]: 8.6 µM | TGI [21]: 4.47 µM | GI50 ([22]; read-out: GI50): 6.56 µM | CC50 [22, 28]: > 100 µM | TGI ([22]; read-out: TGI): > 100 µM | GI50 ([22]; read-out: pGI50 (converted)): 8.51 µM | CC50 [22, 29]: > 100 µM | TGI ([22]; read-out: pTGI): > 100 µM | CC50 [23, 28]: > 100 µM | TGI ([23]; read-out: TGI): 43.8 µM | GI50 ([23]; read-out: pGI50 (converted)): 18.6 µM | CC50 [23, 29]: > 100 µM | TGI ([23]; read-out: pTGI (converted)): 43.7 µM | GI50 ([24]; read-out: GI50): 6.1 µM | CC50 [24, 28]: > 100 µM | TGI ([24]; read-out: TGI): > 100 µM | GI50 ([24]; read-out: pGI50 (converted)): 6.17 µM | CC50 [24, 29]: > 100 µM | TGI ([24]; read-out: pTGI): > 100 µM | GI50 ([25]; read-out: GI50): 5.45 µM | CC50 [25, 28]: > 100 µM | TGI ([25]; read-out: TGI): > 100 µM | GI50 ([25]; read-out: pGI50 (converted)): 5.5 µM | CC50 [25, 29]: > 100 µM | TGI ([25]; read-out: pTGI): > 100 µM | LC50 (concentration killing 50% of cells relative to time zero) [26]: > 100 µM | GI50 ([26]; read-out: GI50): 7.96 µM | TGI ([26]; read-out: TGI): 53.6 µM | GI50 ([26]; read-out: pGI50 (converted)): 7.94 µM | CC50 [26, 29]: > 100 µM | TGI ([26]; read-out: pTGI (converted)): 53.7 µM | LC50 (50% lethal concentration) [27]: > 100 µM | GI50 ([27]; read-out: GI50): 10.6 µM | TGI ([27]; read-out: TGI): > 100 µM | GI50 ([27]; read-out: pGI50 (converted)): 10.5 µM | CC50 [27, 29]: > 100 µM | TGI ([27]; read-out: pTGI): > 100 µM
